From ChEMBL document CHEMBL1124180, “Asymmetric synthesis and properties of the enantiomers of the antibacterial agent 7-(3-aminopyrrolidin-1-yl)-1-(2,4-difluorophenyl)-1,4-dihydro-6- fluoro-4-oxo-1,8-naphthyridine-3-carboxylic acid hydrochloride” (J Med Chem, 1988)

Experiments:
[1] = Solubility in aqueous media urine, pH 7.0; assay type: physicochemical; conditions: read-out: S
Mus musculus [2] = assay: In vivo activity against Staphylococcus aureus NCTC 10649, administered po( each compound tested at 3 doses with 10 animals); assay type: functional
Method in brief: (§1)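 Mice were challenged intraperitoneally with the organism. The compound was given orally as a total dose split into equal portions at 1 and 5 h post-infection. Three doses were used, with 10 animals per dose.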

Mus musculus [3] = assay: In vivo activity against Pseudomonas aeruginosa A5007 (100X LD50), administered po( each compound tested at 3 doses with 10 animals); assay type: functional; method in brief: as §1
Cutibacterium acnes = assay: In vitro activity against Propionibacterium acnes (132); assay type: functional
Method in brief: (§2)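 MIC determined under anaerobic conditions on Wilkins-Chalgren agar.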

Mus musculus [4] = assay: In vivo activity against Escherichia coli Juhl(100X LD50), when administered sc(each compound tested at 3 doses with 10 animals); assay type: functional
Method in brief: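 Mice were challenged intraperitoneally with the organism. The compound was given subcutaneously as a total dose split into equal portions at 1 and 5 h post-infection. Three doses were used, with 10 animals per dose.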

[5] = Solubility in aqueous media 0.15Nacetate, pH 6.1; assay type: physicochemical; conditions: 0.15 N acetate, read-out: S
Staphylococcus aureus [6] = assay: In vitro activity against Staphylococcus aureus(45 RAR2); assay type: functional
Method in brief: (§3)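 MIC determined by agar dilution on brain-heart infusion agar under aerobic conditions.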

[7] = Solubility in aqueous media urine, pH 5.7; assay type: physicochemical; conditions: read-out: S
[8] = Solubility in aqueous media urine, pH 6.3; assay type: physicochemical; conditions: read-out: S
Clostridium perfringens [9] = assay: In vitro activity against Clostridium perfringens (104AT13124); assay type: functional
Method in brief: (§4)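 MIC for anaerobic bacteria, measured on Wilkins-Chalgren agar.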

Fusobacterium nucleatum = assay: In vitro activity against Fusobacterium nucleatum (ATCC 25586); assay type: functional; method in brief: as §2
Escherichia coli [10] = assay: In vitro activity against Escherichia coli (H560); assay type: functional
Method in brief: (§5)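 MIC for aerobic bacteria, measured on brain-heart infusion agar.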

Klebsiella pneumoniae = assay: In vitro activity against Klebsiella pneumoniae (ATCC 8045).; assay type: functional; method in brief: as §3
Clostridioides difficile = assay: In vitro activity against Clostridium difficile (ATCC 9689); assay type: functional
Bacteroides fragilis = assay: In vitro activity against Bacteroides fragilis (SFM2906A); assay type: functional; method in brief: as §2
Streptococcus equinus = assay: In vitro activity against Streptococcus bovis (A5169).; assay type: functional; method in brief: as §3
Hoylesella loescheii = assay: In vitro activity against Bacteroides loescheii (ATCC 15930).; assay type: functional; method in brief: as §2
Escherichia coli [11] = assay: In vitro activity against Escherichia coli (DC-2); assay type: functional; method in brief: as §5
[12] = Solubility in aqueous media 0.1 N chloride, pH 6.5; assay type: physicochemical; conditions: read-out: S
Escherichia coli [13] = assay: In vitro activity against Escherichia coli Juhl; assay type: functional; method in brief: as §5
[14] = system: Bacteroides thetaiotaomicron; assay: In vitro activity against Bacteroides thetaiotaomicron (SFM2975-2); assay type: functional; method in brief: as §2
Prevotella bivia = assay: In vitro activity against Bacteroides bivius(B 6140); assay type: functional; method in brief: as §2
Staphylococcus aureus [15] = assay: In vitro activity against Staphylococcus aureus (A5177); assay type: functional; method in brief: as §3
Phocaeicola vulgatus = assay: In vitro activity against Bacteroides vulgatus(792); assay type: functional; method in brief: as §2
Prevotella disiens = assay: In vitro activity against Bacteroides disiens (ATCC 29426); assay type: functional; method in brief: as §2
[16] = system: Bacteroides thetaiotaomicron; assay: In vitro activity against Bacteroides thetaiotaomicron (ATCC 29741); assay type: functional; method in brief: as §2
Staphylococcus aureus [17] = assay: In vitro activity against Staphylococcus aureus(CMX 503A); assay type: functional; method in brief: as §3
Streptococcus pyogenes [18] = assay: In vitro activity against Streptococcus pyogenes (2548 INDUC).; assay type: functional; method in brief: as §3
[19] = system: Bacteroides thetaiotaomicron; assay: In vitro activity against Bacteroides thetaiotaomicron (106); assay type: functional; method in brief: as §2
Streptococcus pyogenes [20] = assay: In vitro activity against Streptococcus pyogenes (EES61); assay type: functional; method in brief: as §3
Clostridium perfringens [21] = assay: In vitro activity against Clostridium perfringens (788); assay type: functional; method in brief: as §4
Escherichia coli [22] = assay: In vitro activity against Escherichia coli (KNK437); assay type: functional; method in brief: as §5
[23] = Solubility in aqueous media Ringer''s buffer, pH 7.4; assay type: physicochemical
Burkholderia cepacia = assay: In vitro activity against Pseudomonas cepacia (296I); assay type: functional; method in brief: as §3
[24] = system: Prevotella melaninogenica; assay: In vitro activity against Bacteroides melaninogenicus (ATCC 25845).; assay type: functional; method in brief: as §2
[25] = system: Bacteroides thetaiotaomicron; assay: In vitro activity against Bacteroides thetaiotaomicron (ATCC 29742); assay type: functional; method in brief: as §2
Enterococcus faecium = assay: In vitro activity against Enterococcus faecium (ATCC 8043).; assay type: functional; method in brief: as §3

Cl.N[C@H]1CCN(c2nc3c(cc2F)c(=O)c(C(=O)O)cn3-c2ccc(F)cc2F)C1
solubility [1]: 17.1 µg/mL
ED50 (Mus musculus [2]): 0.8 mg/kg
ED50 (Mus musculus [3]): 11.5 mg/kg
MIC (Cutibacterium acnes): 2 µg/mL
ED50 (Mus musculus [4]): 0.2 mg/kg
solubility [5]: 4.1 µg/mL
MIC (Staphylococcus aureus [6]): 0.05 µg/mL
solubility [7]: 27.5 µg/mL
solubility [8]: 20.7 µg/mL
MIC (Clostridium perfringens [9]): 0.12 µg/mL
MIC (Fusobacterium nucleatum): 0.25 µg/mL
MIC (Escherichia coli [10]): 0.01 µg/mL
MIC (Klebsiella pneumoniae): 0.01 µg/mL
MIC (Clostridioides difficile): 1 µg/mL
MIC (Bacteroides fragilis): 0.25 µg/mL
MIC (Streptococcus equinus): 0.2 µg/mL
MIC (Hoylesella loescheii): 1 µg/mL
MIC (Escherichia coli [11]): 0.2 µg/mL
solubility [12]: 4.5 µg/mL
MIC (Escherichia coli [13]): 0.02 µg/mL
MIC [14]: 1 µg/mL
MIC (Prevotella bivia): 0.5 µg/mL
MIC (Staphylococcus aureus [15]): 0.05 µg/mL
MIC (Phocaeicola vulgatus): 0.5 µg/mL
MIC (Prevotella disiens): 1 µg/mL
MIC [16]: 0.5 µg/mL
MIC (Staphylococcus aureus [17]): 0.05 µg/mL
MIC (Streptococcus pyogenes [18]): 0.1 µg/mL
MIC [19]: 0.5 µg/mL
MIC (Streptococcus pyogenes [20]): 0.1 µg/mL
MIC (Clostridium perfringens [21]): 0.12 µg/mL
MIC (Escherichia coli [22]): 0.1 µg/mL
solubility [23]: 13 µg/mL
MIC (Burkholderia cepacia): 3.1 µg/mL
MIC [24]: 0.5 µg/mL
MIC [25]: 0.5 µg/mL
MIC (Enterococcus faecium): 0.1 µg/mL
